The values below come from ChEMBL document CHEMBL1811838, “Antimalarial activity of natural and synthetic prodiginines” (J Med Chem, 2011).

Activity calls are given as the source filed them. The calls are words filed in the database; no cut-off is given here. A value given as a limit tells only on which side of the number the result lay.

The subject of data set [1] is Plasmodium falciparum. The data set can be described thus: Antimalarial activity Plasmodium falciparum D6 after 72 hrs by SYBR Green I based fluorescence assay. The settings on record: D6, 72 h. Format: functional, organism-based. The method, boiled down: (§1)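 P. falciparum (D6 pansensitive; Dd2 MDR) cultured under standard conditions and grown 72 h with varying compound concentrations, chloroquine positive control or no drug, each condition in quadruplicate. Growth measured by SYBR Green I fluorescence with minor modifications; IC50 = concentration inhibiting growth by 50%.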

Data set [2] relates to Plasmodium yoelii. The data set can be described thus: Antimalarial activity Plasmodium yoelii infected in CF-1 mouse assessed as reduction of parasitemia at 25 mg/kg, po qd for 3 days administered 24 hrs after infection measured after 24 hrs last dose relative to control. The arrangement: scale not given: the % may be the effect or the level left. Format: functional. In a few lines:
(§2)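 Female outbred CF-1 mice infected iv (tail vein) with 5 × 10^5 P. yoelii Kenya-infected erythrocytes. Groups of five given compound or vehicle alone by gavage in caprylic/capric triglyceride once daily for 3 days starting 24 h post-infection. One day after last dose, Giemsa-stained thin smears scored microscopically for % infected erythrocytes vs untreated controls. Group mean weight day 3 vs day 0. Smear-negative mice followed; parasite-free at 28 days counted cured.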

The test system of data set [3] is Plasmodium yoelii. The data set can be described thus: Antimalarial activity Plasmodium yoelii infected in CF-1 mouse assessed as complete parasite clearance at 100 mg/kg, po qd for 3 days administered 24 hrs after infection measured after 24 hrs last dose. It is filed as functional, organism-based. Further details: dose 100 mg/kg. The method, boiled down: as §2

Data set [4] has as its system Mus musculus. The data set can be described thus: Toxicity in Plasmodium yoelii infected CF-1 mouse assessed as temporary weight loss at 100 mg/kg, po qd for 3 days. Format: organism-based. Further details: dose 100 mg/kg, route oral. The settings on record: in vivo, 72 h. The method, boiled down:
as §2

For data set [5], the system named is Plasmodium falciparum. As to the kind of experiment: Antimalarial activity multidrug-resistant Plasmodium falciparum Dd2 after 72 hrs by SYBR Green I based fluorescence assay. The settings on record: Dd2, 72 h. It is filed as functional, organism-based. The method, boiled down: as §1
A short description of data set [6]: Toxicity in C57BL/6J mouse splenic lymphocytes after 72 hrs by Alamar blue Assay. The note with it: splenic lymphocyte. Format: cell-based. In a few lines:
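Splenic lymphocytes from C57BL/6J mice washed, then stimulated with 1 μg/mL concanavalin A in RPMI/10% FBS with 50 μM β-mercaptoethanol. Seeded at 2 × 10^5 cells/well with serially diluted compound for 72 h at 37 °C, 5% CO2. Resazurin added (final 10 μM) for another 24 h; fluorescence read at ex 560/em 590 nm.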

For data set [7], the system named is Mus musculus. As to the kind of experiment: Toxicity in Plasmodium yoelii infected CF-1 mouse assessed as weight loss at 5 mg/kg, po qd for 3 days relative to control. Further details: dose 5 mg/kg, route oral. The settings on record: in vivo, 72 h. It is filed as organism-based. In a few lines: (§3)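 Female outbred CF-1 mice were infected i.v. via the tail vein with 5 × 10^5 P. yoelii Kenya-infected erythrocytes, in groups of five. Compound or vehicle alone was given by gavage in caprylic/capric triglyceride once daily for 3 days, starting 24 h post-infection. One day after the last dose, Giemsa-stained thin smears were scored by microscopy for % parasitemia versus untreated controls. Group mean weight was recorded as day 3 versus day 0.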

Data set [8] relates to Mus musculus. As to the kind of experiment: Toxicity in Plasmodium yoelii infected CF-1 mouse assessed as weight loss at 25 mg/kg, po qd for 3 days relative to control. The note with it: in vivo, 72 h. Further details: dose 25 mg/kg, route oral. It is filed as organism-based. In a few lines:
as §3

In data set [9] the test system is Plasmodium yoelii. As to the kind of experiment: Antimalarial activity Plasmodium yoelii infected in CF-1 mouse assessed as reduction of parasitemia at 5 mg/kg, po qd for 3 days administered 24 hrs after infection measured after 24 hrs last dose relative to control. Format: functional. Further details: scale not given: the % may be the effect or the level left. In a few lines:
as §3

Regarding `CCC1CCCCCCCCC2=N/C(=C\c3[nH]c(-c4ccc[nH]4)cc3OC)C1=C2` (stereo not drawn) [METACYCLOPRODIGININE], in the data set with Plasmodium falciparum [1], the IC50 was 1.7 nM. The Activity was greater than 99% in the data set on Plasmodium yoelii [2] and “Toxic” in the data set on Mus musculus [4]. The result in the data set with Plasmodium yoelii [3] was Active.
With `CCCCCCCCc1cc(CCC)c(/C=C2\N=C(c3ccc[nH]3)C=C2OC)[nH]1`, the IC50 in the data set on Plasmodium falciparum [1] was 2.9 nM; in the data set on Plasmodium falciparum [5], 2.7 nM; in [6], less than 125 nM. The Activity is reported as 100% in the data set on Plasmodium yoelii [2], 100.1% in the data set on Mus musculus [7], 92.4% with Mus musculus [8] and 90% with Plasmodium yoelii [9].
For `COC1=CC(c2ccc[nH]2)=N/C1=C\c1[nH]c(Cc2ccc(Cl)cc2)cc1Cc1ccc(Cl)cc1`, the IC50 in the data set on Plasmodium falciparum [1] is 6.1 nM; in the data set with Plasmodium falciparum [5] it was 4.8 nM; in data set [6] it was less than 125 nM. The Activity in the data set on Plasmodium yoelii [2] is 100%; with Mus musculus [7], 107.5%; in the data set on Mus musculus [8], 102.5%; with Plasmodium yoelii [9], 92%.
